Assay results as given in ChEMBL document CHEMBL4354817, “4-(3-Aminoazetidin-1-yl)pyrimidin-2-amines as High-Affinity Non-imidazole Histamine H3 Receptor Agonists with in Vivo Central Nervous System Activity” (J Med Chem, 2019).

Experiments:
Histamine H3 receptor [1] = biological target: T1, Histamine H3 receptor (Homo sapiens, UniProt Q9Y5N1); test: Agonist activity at human H3R expressed on HEK293T cells assessed as inhibition of forskolin-induced CRE-driven luciferase activity co-incubated with forskolin for 6 hrs and measured after 30 mins by CRE-luciferase reporter gene assay; type: functional
T1 sequence (Q9Y5N1 whole entry): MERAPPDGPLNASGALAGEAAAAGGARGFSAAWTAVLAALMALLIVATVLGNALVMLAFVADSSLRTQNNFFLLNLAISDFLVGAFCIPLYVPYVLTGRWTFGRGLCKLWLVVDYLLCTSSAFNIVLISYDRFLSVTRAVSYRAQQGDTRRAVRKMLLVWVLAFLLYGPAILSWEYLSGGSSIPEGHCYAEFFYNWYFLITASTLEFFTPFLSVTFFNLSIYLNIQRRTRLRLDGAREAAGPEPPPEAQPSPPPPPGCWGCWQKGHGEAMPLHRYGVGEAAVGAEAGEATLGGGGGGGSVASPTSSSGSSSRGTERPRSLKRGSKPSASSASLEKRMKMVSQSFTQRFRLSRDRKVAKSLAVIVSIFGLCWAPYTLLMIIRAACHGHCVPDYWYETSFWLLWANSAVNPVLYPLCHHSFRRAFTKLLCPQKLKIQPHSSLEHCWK
In short: (§1)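 HEK293T cells transiently transfected (PEI method) in suspension with receptor cDNA (1000 ng), CRE-luciferase (2500 ng) and empty pcDEF3; 50.000 cells/well on poly-L-lysine, grown 24 h. Stimulated with increasing ligand concentrations plus 1 μM forskolin, 37 °C, 5% CO2, 6 h. Luciferase reagent (ATP, D-luciferin) added, luminescence read after 30 min at 37 °C. Nonlinear regression; α relative to histamine; three experiments in triplicate.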

Histamine H3 receptor [2] = biological target: T1, Histamine H3 receptor; test: Intrinsic activity at human H3R expressed on HEK293T cells assessed as activation of forskolin-induced CRE-driven luciferase activity co-incubated with forskolin for 6 hrs and measured after 30 mins by CRE-luciferase reporter gene assay relative to histamine; type: functional; in short: as §1
Histamine H3 receptor [3] = biological target: T1, Histamine H3 receptor; test: Displacement of [3H]NAMH from human H3R expressed in HEK293T cells incubated for 2 hrs by microbeta scintillation counting analysis; type: cell-based
In short: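 Homogenates of HEK293T cells transiently expressing hH3R or mH3R, harvested 48 h post-transfection, incubated with 2 nM [3H]NAMH and increasing unlabeled ligand in 50 mM Tris–HCl pH 7.4, 2 h at 25 °C. Rapid filtration over 0.5% PEI-coated GF/C filters, scintillation counting. One-site fit; IC50 converted to pKi by Cheng–Prusoff; three experiments in triplicate.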

EC50 (Histamine H3 receptor [1]) [nM] | Intrinsic activity (Histamine H3 receptor [2]) | Ki (Histamine H3 receptor [3]) [nM] | SMILES
79.4 | 0.7 | 200 | CC(C)c1cc(N2CC(N)C2)nc(N)n1
31.6 | 0.9 | 126 | CCNC1CN(c2cc(CC)nc(N)n2)C1
100 | 0.4 | 126 | CC(C)c1cc(N2CC(N(C)C)C2)nc(N)n1
3.98 | 1 | 50.1 | CN(C)C1CN(c2ccnc(N)n2)C1
7.94 | 1.3 | 39.8 | Nc1nccc(N2CC(N3CCCC3)C2)n1

The next lines start with the compound.

SMILES | EC50 (Histamine H3 receptor [1]) [nM] | Intrinsic activity (Histamine H3 receptor [2]) | Ki (Histamine H3 receptor [3]) [nM]
CCc1cc(N2CC(N)C2)nc(N)n1 | 31.6 | 0.9 | 79.4
CNC1CN(c2cc(C)nc(N)n2)C1 | 10 | 0.8 | 31.6
Cc1cc(N2CC(N(C)C)C2)nc(N)n1 | 39.8 | 0.9 | 316
CNC1CN(c2ccnc(N)n2)C1 | 1.26 | 1.1 | 6.31
CCc1cc(N2CC(NC)C2)nc(N)n1 | 25.1 | 0.8 | 50.1
CCNC1CN(c2ccnc(N)n2)C1 | 0.631 | 1 | 10
CCNC1CN(c2cc(C(C)C)nc(N)n2)C1 | 158 | 0.3 | 100
